Laboratory results as given in ChEMBL document CHEMBL3425433, “Discovery of bicyclic pyrazoles as class III histone deacetylase SIRT1 and SIRT2 inhibitors” (Bioorg Med Chem Lett, 2015).
Active and inactive are the calls of the source. The calls are words filed in the database; no cut-off is given here.

Legend:
[1] = target: Histone deacetylase 4 (Homo sapiens) (UniProt P56524); experiment: Inhibition of HDAC4 (unknown origin)
[2] = target: T1, NAD-dependent protein deacetylase sirtuin-2 (Homo sapiens) (UniProt Q8IXJ6); experiment: Inhibition of His-tagged human recombinant SIRT2 expressed in Escherichia coli at 20 uM using Cbz-Lys(Ac)-AMC as substrate by fluorescence assay
T1 sequence (whole entry): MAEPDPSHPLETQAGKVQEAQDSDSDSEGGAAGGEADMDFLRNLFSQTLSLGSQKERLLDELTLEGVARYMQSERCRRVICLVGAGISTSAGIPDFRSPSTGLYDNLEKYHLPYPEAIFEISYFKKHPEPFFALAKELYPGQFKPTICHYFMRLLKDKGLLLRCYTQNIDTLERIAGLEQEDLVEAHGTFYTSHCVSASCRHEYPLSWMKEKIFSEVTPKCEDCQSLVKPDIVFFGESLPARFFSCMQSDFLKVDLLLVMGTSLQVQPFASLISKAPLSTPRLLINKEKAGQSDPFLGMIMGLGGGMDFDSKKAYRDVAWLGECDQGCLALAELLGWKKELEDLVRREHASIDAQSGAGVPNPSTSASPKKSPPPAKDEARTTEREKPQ
In short: (§1)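 Fluorescence deacetylase assay with in-house Cbz-Lys(Ac)-AMC substrate. Values are means of three experiments on racemic material. Single-point lines were tested at 20 µM, and less than 20% inhibition was scored as no inhibition.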

[3] = target: Histone deacetylase 2 (Homo sapiens, UniProt Q92769); experiment: Inhibition of HDAC2 (unknown origin)
[4] = target: Histone deacetylase 5 (Homo sapiens) (UniProt Q9UQL6); experiment: Inhibition of HDAC5 (unknown origin)
[5] = target: T2, NAD-dependent protein deacetylase sirtuin-1 (Homo sapiens) (UniProt Q96EB6); experiment: Inhibition of His-tagged human recombinant SIRT1 expressed in Escherichia coli at 20 uM using Cbz-Lys(Ac)-AMC as substrate by fluorescence assay; in short: as §1
T2 sequence (whole entry): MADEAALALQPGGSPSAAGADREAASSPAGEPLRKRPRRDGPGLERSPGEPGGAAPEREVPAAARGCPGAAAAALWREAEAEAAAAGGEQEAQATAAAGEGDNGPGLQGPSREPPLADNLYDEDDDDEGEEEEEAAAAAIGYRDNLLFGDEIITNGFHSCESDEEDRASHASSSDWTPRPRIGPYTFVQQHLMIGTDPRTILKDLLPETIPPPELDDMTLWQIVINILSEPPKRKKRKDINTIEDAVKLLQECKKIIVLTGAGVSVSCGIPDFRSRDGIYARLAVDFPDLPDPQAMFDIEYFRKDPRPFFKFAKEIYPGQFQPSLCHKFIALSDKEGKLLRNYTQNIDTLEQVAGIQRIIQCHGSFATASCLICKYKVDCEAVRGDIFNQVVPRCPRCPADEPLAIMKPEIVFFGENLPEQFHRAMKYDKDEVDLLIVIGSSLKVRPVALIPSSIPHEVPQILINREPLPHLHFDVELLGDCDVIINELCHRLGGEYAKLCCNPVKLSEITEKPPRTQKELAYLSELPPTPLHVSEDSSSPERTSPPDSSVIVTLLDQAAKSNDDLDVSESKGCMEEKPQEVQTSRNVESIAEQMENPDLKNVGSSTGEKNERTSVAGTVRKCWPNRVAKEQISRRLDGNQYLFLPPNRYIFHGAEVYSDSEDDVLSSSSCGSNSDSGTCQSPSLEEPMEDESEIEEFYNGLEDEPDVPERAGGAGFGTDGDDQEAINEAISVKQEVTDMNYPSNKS

[6] = target: T3, Protein deacetylase HDAC6 (Homo sapiens) (UniProt Q9UBN7); experiment: Inhibition of HDAC6 (unknown origin)
T3 sequence (whole entry): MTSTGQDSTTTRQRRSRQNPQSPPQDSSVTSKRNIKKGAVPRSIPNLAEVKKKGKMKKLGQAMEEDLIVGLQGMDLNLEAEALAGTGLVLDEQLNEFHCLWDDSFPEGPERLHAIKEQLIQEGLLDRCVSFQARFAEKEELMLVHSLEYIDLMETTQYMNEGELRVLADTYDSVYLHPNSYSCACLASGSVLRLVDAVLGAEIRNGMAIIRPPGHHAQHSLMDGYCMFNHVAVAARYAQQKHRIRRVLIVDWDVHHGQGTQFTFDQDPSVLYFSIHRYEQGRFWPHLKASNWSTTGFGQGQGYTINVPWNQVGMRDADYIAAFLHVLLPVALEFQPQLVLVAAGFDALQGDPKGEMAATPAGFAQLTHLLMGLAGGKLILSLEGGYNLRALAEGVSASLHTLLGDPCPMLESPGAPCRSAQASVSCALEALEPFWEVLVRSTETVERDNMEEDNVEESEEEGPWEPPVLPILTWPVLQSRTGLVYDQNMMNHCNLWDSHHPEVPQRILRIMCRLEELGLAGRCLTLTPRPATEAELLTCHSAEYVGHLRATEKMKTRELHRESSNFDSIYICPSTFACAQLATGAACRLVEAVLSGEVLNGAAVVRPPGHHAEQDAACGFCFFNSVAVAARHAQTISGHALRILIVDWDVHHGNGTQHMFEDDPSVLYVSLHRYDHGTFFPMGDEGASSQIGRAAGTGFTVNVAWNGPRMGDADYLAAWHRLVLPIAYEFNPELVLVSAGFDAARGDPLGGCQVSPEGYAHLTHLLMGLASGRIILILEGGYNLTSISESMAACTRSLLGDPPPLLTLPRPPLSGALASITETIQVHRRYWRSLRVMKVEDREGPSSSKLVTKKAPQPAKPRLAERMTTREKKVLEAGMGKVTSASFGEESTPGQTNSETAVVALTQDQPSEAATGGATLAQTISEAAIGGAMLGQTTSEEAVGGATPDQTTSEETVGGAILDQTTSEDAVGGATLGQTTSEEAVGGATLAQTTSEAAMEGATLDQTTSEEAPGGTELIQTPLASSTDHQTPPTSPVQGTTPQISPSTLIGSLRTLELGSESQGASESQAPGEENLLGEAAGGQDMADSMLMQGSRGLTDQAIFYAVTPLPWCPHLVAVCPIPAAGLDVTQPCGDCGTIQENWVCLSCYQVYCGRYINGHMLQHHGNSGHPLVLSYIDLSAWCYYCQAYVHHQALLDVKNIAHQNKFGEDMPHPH

[7] = target: Histone deacetylase 1 (Homo sapiens, UniProt Q13547); experiment: Inhibition of HDAC1 (unknown origin)
Chain of Histone deacetylase 1 (Q13547 whole entry): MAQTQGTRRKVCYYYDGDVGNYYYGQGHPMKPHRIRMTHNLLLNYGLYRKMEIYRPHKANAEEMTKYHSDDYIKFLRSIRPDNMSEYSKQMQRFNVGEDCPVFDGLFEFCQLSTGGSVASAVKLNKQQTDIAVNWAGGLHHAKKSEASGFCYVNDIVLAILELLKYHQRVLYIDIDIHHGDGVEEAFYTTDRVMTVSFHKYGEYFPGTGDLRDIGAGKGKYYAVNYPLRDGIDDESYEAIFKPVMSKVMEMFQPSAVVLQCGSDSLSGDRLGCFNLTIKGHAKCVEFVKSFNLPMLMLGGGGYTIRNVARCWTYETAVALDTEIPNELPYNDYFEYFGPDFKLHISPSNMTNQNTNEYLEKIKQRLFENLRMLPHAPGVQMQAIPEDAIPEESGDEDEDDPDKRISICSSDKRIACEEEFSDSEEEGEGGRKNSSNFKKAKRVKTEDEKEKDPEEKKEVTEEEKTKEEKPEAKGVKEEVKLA

Chain of Histone deacetylase 5 (Homo sapiens) (Q9UQL6 whole entry): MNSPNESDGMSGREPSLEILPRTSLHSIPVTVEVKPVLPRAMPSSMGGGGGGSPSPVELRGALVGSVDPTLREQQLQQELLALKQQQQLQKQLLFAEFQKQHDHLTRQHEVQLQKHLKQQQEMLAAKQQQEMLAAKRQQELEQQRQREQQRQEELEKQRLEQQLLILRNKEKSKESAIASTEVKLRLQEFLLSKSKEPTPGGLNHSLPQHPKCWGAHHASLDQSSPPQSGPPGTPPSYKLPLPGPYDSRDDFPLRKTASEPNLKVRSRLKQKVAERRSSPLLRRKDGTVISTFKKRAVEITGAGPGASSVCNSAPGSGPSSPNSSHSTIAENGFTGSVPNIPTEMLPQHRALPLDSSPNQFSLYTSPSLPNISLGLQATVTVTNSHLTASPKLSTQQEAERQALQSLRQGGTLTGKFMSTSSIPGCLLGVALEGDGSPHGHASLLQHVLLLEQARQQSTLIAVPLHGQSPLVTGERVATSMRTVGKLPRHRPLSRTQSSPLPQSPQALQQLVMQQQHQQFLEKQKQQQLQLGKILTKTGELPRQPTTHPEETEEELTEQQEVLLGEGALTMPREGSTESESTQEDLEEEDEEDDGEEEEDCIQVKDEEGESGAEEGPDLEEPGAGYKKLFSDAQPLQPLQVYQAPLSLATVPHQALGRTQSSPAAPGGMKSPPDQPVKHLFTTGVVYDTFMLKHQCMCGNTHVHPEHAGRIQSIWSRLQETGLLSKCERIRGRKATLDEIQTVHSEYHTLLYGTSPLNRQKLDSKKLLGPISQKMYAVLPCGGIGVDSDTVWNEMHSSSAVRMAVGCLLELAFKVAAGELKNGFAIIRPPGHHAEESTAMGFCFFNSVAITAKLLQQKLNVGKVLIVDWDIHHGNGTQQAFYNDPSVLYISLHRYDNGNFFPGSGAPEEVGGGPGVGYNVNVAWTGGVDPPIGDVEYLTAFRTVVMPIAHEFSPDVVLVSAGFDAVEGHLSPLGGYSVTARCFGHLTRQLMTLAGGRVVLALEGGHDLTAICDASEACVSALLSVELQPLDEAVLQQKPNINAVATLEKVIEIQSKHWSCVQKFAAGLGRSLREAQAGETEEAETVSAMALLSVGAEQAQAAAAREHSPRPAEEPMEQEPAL
Chain of Histone deacetylase 4 (Homo sapiens) (P56524 whole entry): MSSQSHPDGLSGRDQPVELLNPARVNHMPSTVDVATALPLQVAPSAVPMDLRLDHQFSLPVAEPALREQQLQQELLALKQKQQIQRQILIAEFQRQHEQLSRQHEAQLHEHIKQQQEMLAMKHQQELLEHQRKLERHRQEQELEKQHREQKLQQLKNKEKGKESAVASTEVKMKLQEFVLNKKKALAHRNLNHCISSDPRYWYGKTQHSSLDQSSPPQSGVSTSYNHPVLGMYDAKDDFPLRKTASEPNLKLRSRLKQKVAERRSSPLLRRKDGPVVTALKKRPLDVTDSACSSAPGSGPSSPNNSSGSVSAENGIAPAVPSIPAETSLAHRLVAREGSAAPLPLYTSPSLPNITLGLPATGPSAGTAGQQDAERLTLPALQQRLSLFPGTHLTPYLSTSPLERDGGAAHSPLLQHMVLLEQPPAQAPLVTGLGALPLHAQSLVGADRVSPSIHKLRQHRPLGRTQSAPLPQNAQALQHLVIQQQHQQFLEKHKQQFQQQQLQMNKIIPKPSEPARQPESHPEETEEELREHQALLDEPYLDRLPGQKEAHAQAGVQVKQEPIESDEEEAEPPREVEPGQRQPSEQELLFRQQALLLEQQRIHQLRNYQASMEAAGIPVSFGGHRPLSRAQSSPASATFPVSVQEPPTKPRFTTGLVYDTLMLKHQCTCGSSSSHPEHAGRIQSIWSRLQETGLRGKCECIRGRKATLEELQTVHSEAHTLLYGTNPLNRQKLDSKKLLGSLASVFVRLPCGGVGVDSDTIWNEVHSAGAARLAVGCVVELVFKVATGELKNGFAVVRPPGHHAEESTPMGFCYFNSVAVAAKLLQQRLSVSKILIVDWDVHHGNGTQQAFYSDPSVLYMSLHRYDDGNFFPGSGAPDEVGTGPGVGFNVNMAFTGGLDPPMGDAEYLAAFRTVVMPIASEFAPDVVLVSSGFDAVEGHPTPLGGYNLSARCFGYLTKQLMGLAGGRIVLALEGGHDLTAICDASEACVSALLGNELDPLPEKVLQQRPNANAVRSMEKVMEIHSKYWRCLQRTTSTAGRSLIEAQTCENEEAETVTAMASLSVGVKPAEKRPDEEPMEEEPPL
Chain of Histone deacetylase 2 (Q92769 whole entry): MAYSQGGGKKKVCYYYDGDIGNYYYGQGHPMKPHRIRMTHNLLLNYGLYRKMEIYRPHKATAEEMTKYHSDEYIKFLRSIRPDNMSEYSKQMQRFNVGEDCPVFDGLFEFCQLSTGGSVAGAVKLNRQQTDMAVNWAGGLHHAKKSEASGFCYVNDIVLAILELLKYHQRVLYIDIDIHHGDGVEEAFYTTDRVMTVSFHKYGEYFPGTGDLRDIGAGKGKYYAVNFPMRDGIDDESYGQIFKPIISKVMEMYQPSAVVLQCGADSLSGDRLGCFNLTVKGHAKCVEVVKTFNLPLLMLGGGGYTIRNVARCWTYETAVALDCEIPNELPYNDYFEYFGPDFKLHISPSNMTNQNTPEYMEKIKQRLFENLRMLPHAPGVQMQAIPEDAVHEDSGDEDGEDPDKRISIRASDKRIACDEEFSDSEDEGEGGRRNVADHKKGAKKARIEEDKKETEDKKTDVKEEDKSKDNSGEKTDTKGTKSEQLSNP

inhibition [1] | inhibition [2] | inhibition [3] | inhibition [4] | inhibition [5] | inhibition [6] | inhibition [7] | IC50 [3] | IC50 [7] | Compound
inactive | 43% | inactive | inactive | – | inactive | inactive | – | – | NC(=O)C1CCCc2c(-c3ccc(Cl)cc3)n[nH]c21 (racemic)
inactive | – | inactive | inactive | – | inactive | inactive | – | – | NC(=O)C1CCCCc2c(-c3ccc(Cl)cc3)n[nH]c21 (racemic)
inactive | – | inactive | inactive | – | inactive | inactive | – | – | CC1(C)Cc2c(-c3ccc(Cl)cc3)n[nH]c2C(C(N)=O)C1 (racemic)
inactive | < 20% | inactive | inactive | < 20% | inactive | inactive | – | – | CC1(C)CCC(C(N)=O)c2[nH]nc(-c3ccc(Cl)cc3)c21 (racemic)
inactive | 42% | inactive | inactive | 56% | inactive | inactive | – | – | CC1(C)Cc2c(-c3ccc(Br)cc3)n[nH]c2C(C(N)=O)C1 (racemic)
inactive | < 20% | inactive | inactive | < 20% | inactive | inactive | – | – | NC(=O)C1CC2(Cc3c(-c4ccc(Cl)cc4)n[nH]c31)OCCO2 (racemic)
inactive | 22% | inactive | inactive | 28% | inactive | inactive | – | – | NC(=O)C1CCCCCc2c(-c3ccc(Cl)cc3)n[nH]c21 (racemic)

The remaining lines, values behind:

Compound | inhibition [1] | inhibition [2] | inhibition [3] | inhibition [4] | inhibition [5] | inhibition [6] | inhibition [7] | IC50 [3] | IC50 [7]
NC(=O)C1CC(c2ccccc2)Cc2c(-c3ccc(Cl)cc3)n[nH]c21 (mixture of isomers) | inactive | 62% | inactive | inactive | 59% | inactive | inactive | – | –
NC(=O)C1CCCc2c(-c3ccc(Cl)c(Cl)c3)n[nH]c21 (racemic) | – | – | – | – | – | – | – | > 10 µM | > 10 µM
NC(=O)C1CCCc2c(-c3ccc(Cl)c(F)c3)n[nH]c21 (racemic) | inactive | 44% | inactive | inactive | – | inactive | inactive | – | –
NC(=O)C1CCCc2c(-c3ccc(Br)cc3)n[nH]c21 (racemic) | inactive | 47% | inactive | inactive | – | inactive | inactive | – | –
Cc1ccc(-c2n[nH]c3c2CCCC3C(N)=O)cc1 (racemic) | inactive | 36% | inactive | inactive | – | inactive | inactive | – | –
NC(=O)C1CCCc2c(-c3cc(Br)cs3)n[nH]c21 (racemic) | inactive | < 20% | inactive | inactive | – | inactive | inactive | – | –
NC(=O)C1CCCc2c(-c3cc4ccccc4s3)n[nH]c21 (racemic) | inactive | – | inactive | inactive | – | inactive | inactive | – | –
NC(=O)C1CCCc2c(-c3cc4ccccc4o3)n[nH]c21 (racemic) | inactive | – | inactive | inactive | – | inactive | inactive | – | –
NC(=O)C1CCCc2c(-c3nc4ccccc4s3)n[nH]c21 (racemic) | inactive | – | inactive | inactive | – | inactive | inactive | – | –
Cn1c(-c2n[nH]c3c2CCCC3C(N)=O)cc2ccccc21 (racemic) | inactive | – | inactive | inactive | – | inactive | inactive | – | –
CC1(C)Cc2c(-c3cc4ccccc4s3)n[nH]c2C(C(N)=O)C1 (racemic) | inactive | 67% | inactive | inactive | 53% | inactive | inactive | – | –
CC1(C)Cc2c(-c3ccc(Cl)c(Cl)c3)n[nH]c2C(C(N)=O)C1 (racemic) | inactive | 28% | inactive | inactive | 23% | inactive | inactive | – | –
Cn1c(-c2n[nH]c3c2CC(C)(C)CC3C(N)=O)cc2ccccc21 (racemic) | inactive | < 20% | inactive | inactive | < 20% | inactive | inactive | – | –
NC(=O)C1CCCc2c(-c3csc4ccccc34)n[nH]c21 (racemic) | inactive | 44% | inactive | inactive | 48% | inactive | inactive | – | –
NC(=O)C1Cc2ccccc2Cc2c(-c3ccc(Cl)cc3)n[nH]c21 (racemic) | inactive | 50% | inactive | inactive | 42% | inactive | inactive | – | –
